Measurements: ChEMBL document CHEMBL1128324, “Synthesis and antitumor activity of 4- and 5-substituted derivatives of isoquinoline-1-carboxaldehyde thiosemicarbazone” (1995)
Values joined by “and” are separate entries in the source; they are usually repeats but may differ in a detail not shown here. Equal values may be shown once.

Columns and labels:
Type in all cases: functional
Bos taurus = species: Bos taurus; test: Effect on rate of glucuronidation of the hydroxyl group by bovine UDP-glucuronyltransferase
How it was run: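 UDP formed during glucuronidation was measured by a coupled enzymatic assay, and the rate was calculated from NADH absorbance using an extinction coefficient of 6.22 × 10^6 cm2 mol-1. Test agents were dissolved in DMSO at final concentrations of 0.5 mM (hydroxyl-substituted pyridines) and 0.1 mM (hydroxyl-substituted isoquinolines). Model compounds lacking the thiosemicarbazone group were used because thiosemicarbazones interfere with the absorbance.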

Mus musculus [1] = species: Mus musculus; test: antineoplastic activity on the survival time of mice bearing L1210 leukemia.% T/C represents the ratio of the survival time of treated to control mice * 100.
How it was run: (§1)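 L1210 leukemia-bearing CD2F1 mice, 5-10 per group, received the drug as an ip suspension once daily for 6 consecutive days, starting 24 h after tumor implantation. %T/C is treated over control survival time ×100. Average weight change is measured from the onset to the termination of treatment.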

Mus musculus [2] = species: Mus musculus; test: antineoplastic activity on the survival time of mice bearing L1210 leukemia. Average weight change of mice from onset to termination of drug treatment.; how it was run: as §1
Mus musculus [3] = species: Mus musculus; test: The compound was tested for antineoplastic activity on the survival time of mice bearing L1210 leukemia.% T/C represents the ratio of the survival time of treated to control mice * 100.
Mus musculus [4] = species: Mus musculus; test: The compound was tested for antineoplastic activity on the survival time of mice bearing L1210 leukemia. Optimum daily dosage of the compound.
Mus musculus [5] = species: Mus musculus; test: The compound was tested for antineoplastic activity on the survival time of mice bearing L1210 leukemia. Average survival time includes only those mice that died prior to day 60.
How it was run: (§2)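 CD2F1 mice bearing L1210 leukemia, 5-10 per group. Drug was given ip as a suspension twice daily (about 12 h apart) for 6 consecutive days, starting 24 h after tumor implantation. Mean survival counts only mice dying before day 60. Survivors beyond 60 days are scored as long-term. Body-weight change is measured from the start to the end of therapy.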

Mus musculus [6] = species: Mus musculus; test: The compound was tested for antineoplastic activity on the survival time of mice bearing L1210 leukemia. Average weight change of mice from onset to termination of therapy.; how it was run: as §2
Mus musculus [7] = species: Mus musculus; test: Survival time of mice(out of 5) bearing L1210 leukemia. Long term survivors are the number of mice that survived for >60 days relative to the total number of treated mice.; how it was run: as §2
Mus musculus [8] = species: Mus musculus; test: antineoplastic activity on the survival time of mice bearing L1210 leukemia. Daily dosage of the compound.; how it was run: as §1

SMILES	Relative rate (Bos taurus)	T/C (Mus musculus [1])	Average weight change (Mus musculus [2])	also measured
Cc1ncc(C)c2c(O)cccc12	0.08	–	–	–
N/C(S)=N/N=C\c1ncc(N2CCOCC2)c2c(N)cccc12	–	138% and 141% and 149%	2% and 7.3% and 6.8%	–
Cc1ncccc1O	0.65	–	–	–
N/C(S)=N/N=C/c1ccc(N)cn1	–	129% and 140% and 138%	-18% and -2.8% and 0%	T/C (Mus musculus [3]): 234%; Dose (Mus musculus [4]): 20 mg/kg; Average survival (Mus musculus [5]): 19.2 days; Average weight (Mus musculus [6]): -7.6%; Long-term survivors (Mus musculus [7]): 1
N/C(S)=N/N=C\c1ncc(N)c2ccccc12	–	177% and 174% and 162%	3.2% and 3.6% and 3%	T/C (Mus musculus [3]): 165%; Dose (Mus musculus [4]): 40 mg/kg; Average survival (Mus musculus [5]): 13.5 days; Average weight (Mus musculus [6]): -7.8%; Long-term survivors (Mus musculus [7]): 3
Cc1cc(C)c(O)cn1	1	–	–	–
NCCNc1cnc(/C=N\N=C(\N)S)c2ccccc12	–	145% and 120% and 116%	-4.6% and -5%	Dose (Mus musculus [8]): 60 mg/kg and 40 mg/kg and 20 mg/kg
CNc1cnc(/C=N\N=C(\N)S)c2ccccc12	–	177% and 159% and 179%	1% and 3% and 8%	–

The next lines start with results.

Relative rate (Bos taurus)	SMILES	T/C (Mus musculus [1])	Average weight change (Mus musculus [2])	also measured
0.81	Cc1ccnc(C)c1O	–	–	–
1	Cc1nccc2c(O)cccc12	–	–	–
0.59	Cc1ccc(O)cn1	–	–	–
0.45	Oc1cccc2cnccc12	–	–	–
